# Experimental data: ChEMBL document CHEMBL1141070, “Synthesis and biological activity of flurbiprofen analogues as selective inhibitors of beta-amyloid(1)(-)(42) secretion” (J Med Chem, 2005)
# Columns and labels:
# [1] = biological target: T1, Amyloid-beta precursor protein (Homo sapiens, UniProt P05067); assay: Inhibitory concentration against beta-amyloid-42 (Abeta42) secretion was evaluated in human neuroglioma cells (H4-APP695NL); assay type: functional, cell-based
# Method in brief: (§1)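 H4-APP695NL human neuroglioma cells (APP695 Swedish K595N/M596L) seeded at 2 × 10^5/well and grown 24 h to confluence. Increasing compound concentrations added overnight; DMSO 1% as vehicle. Supernatant Aβ42 or Aβ40 measured by electrochemiluminescence immunoassay: biotinylated 4G8 plus C-terminus-specific rabbit antibodies, captured on streptavidin beads.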
# Target sequence in this assay (P05067 18-770 limits assumed): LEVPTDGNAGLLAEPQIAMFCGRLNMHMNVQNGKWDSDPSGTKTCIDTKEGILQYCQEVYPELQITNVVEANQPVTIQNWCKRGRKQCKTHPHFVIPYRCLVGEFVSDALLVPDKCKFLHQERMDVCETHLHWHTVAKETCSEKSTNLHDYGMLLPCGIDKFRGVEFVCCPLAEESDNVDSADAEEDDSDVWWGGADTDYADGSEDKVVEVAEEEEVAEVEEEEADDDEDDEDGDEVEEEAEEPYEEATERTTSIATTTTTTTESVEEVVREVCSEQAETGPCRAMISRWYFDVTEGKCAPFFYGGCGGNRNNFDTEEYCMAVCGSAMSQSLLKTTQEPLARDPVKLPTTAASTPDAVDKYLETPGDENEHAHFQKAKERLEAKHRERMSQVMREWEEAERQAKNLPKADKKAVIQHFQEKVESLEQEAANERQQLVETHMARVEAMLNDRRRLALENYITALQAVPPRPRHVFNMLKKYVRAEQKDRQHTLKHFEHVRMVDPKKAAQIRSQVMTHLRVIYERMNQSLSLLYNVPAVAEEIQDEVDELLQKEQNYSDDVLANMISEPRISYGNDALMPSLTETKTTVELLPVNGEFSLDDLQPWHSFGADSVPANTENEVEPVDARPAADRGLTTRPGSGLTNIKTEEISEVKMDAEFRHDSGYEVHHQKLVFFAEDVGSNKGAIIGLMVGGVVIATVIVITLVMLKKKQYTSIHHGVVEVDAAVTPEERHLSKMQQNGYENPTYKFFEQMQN
# [2] = biological target: T2, Prostaglandin G/H synthase 1 (Rattus norvegicus) (UniProt Q63921); assay: Percent inhibition against cyclooxygenase-1 at 100 uM in rat blood
# T2 sequence (whole entry): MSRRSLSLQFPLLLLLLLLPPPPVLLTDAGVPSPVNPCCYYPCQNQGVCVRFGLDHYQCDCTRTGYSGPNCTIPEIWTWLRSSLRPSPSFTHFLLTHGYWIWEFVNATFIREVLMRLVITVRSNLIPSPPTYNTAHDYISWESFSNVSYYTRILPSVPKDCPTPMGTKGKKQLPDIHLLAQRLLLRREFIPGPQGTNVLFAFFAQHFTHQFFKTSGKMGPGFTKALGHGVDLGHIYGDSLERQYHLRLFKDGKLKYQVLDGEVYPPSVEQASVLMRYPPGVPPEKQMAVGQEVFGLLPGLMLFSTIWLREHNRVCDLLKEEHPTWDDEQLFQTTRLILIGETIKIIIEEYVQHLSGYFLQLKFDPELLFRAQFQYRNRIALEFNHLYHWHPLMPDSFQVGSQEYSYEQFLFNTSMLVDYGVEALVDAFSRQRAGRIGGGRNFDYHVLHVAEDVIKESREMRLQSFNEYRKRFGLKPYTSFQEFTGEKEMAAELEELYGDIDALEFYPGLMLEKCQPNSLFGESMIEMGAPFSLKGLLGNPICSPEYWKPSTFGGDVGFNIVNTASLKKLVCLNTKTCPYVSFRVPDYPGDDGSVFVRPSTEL
# Method in brief: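 Fresh rat whole blood preincubated 1 h at 37 °C with compound (100 μM) or DMSO (0.3% final). Stimulated 30 min with A23187 calcium ionophore; plasma thromboxane B2 measured by radioimmunoassay.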
# [3] = biological target: T3, Cytochrome P450 2C19 (Homo sapiens, UniProt P33261); assay: Compound dissolved in DMSO was tested for interaction with baculovirus-insect cells expressing human cytochrome P450 at 100 uM; assay type: ADME
# Method in brief: (§2)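 Microsomes from baculovirus-insect cells expressing human CYP1A2, 2C9, 2C19, 2D6 or 3A4. Compound serially diluted with an NADPH-regenerating mix (16.3 μM NADP+, 0.83 mM glucose-6-phosphate, 0.83 mM MgCl2, 0.4 U/mL G6PDH). Pre-warmed 10 min at 37 °C, then isoform-specific substrate added in 0.35 M potassium phosphate pH 7.4. Fluorometric read-out; IC50 by nonlinear regression.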
# [4] = system: Caco-2; assay: Permeability in the Caco-2 cell; high absorption; assay type: ADME, cell-based; conditions: human
# Method in brief: (§3)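 Caco-2 monolayers on polycarbonate Transwell inserts, 2 h at 37 °C. Apical and basolateral solutions analysed by LC-MS/MS (SRM). Papp = Cb·Vb/(C0·A·t).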
# [5] = biological target: T1, Amyloid-beta precursor protein; conditions: at 100 µM
# Target sequence in this assay (P05067 whole entry): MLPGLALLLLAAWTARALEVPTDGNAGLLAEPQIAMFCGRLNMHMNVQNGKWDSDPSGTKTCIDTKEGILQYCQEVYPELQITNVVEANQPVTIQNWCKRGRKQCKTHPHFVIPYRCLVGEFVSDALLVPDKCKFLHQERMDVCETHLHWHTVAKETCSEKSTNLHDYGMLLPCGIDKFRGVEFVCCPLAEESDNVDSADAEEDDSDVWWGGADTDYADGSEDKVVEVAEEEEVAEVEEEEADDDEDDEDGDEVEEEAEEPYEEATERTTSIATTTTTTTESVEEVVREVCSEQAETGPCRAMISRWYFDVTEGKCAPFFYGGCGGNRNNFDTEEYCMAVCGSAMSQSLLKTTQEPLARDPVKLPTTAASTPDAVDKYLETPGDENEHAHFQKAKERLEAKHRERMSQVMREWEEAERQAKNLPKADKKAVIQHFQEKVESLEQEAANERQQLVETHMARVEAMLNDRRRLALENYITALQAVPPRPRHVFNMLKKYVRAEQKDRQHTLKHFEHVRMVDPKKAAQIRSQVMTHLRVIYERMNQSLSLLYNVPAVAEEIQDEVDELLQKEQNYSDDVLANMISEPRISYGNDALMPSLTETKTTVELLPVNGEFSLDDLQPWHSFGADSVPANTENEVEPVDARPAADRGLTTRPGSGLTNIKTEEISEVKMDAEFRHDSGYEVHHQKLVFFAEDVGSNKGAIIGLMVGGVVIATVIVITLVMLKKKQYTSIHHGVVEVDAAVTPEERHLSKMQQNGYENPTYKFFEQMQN
# [6] = Area under curve after administration to rats at adose of 2.5 mg/kg orally; assay type: ADME, organism-based; design: dose 2.5 mg/kg, route oral; conditions: rat, in vivo, po
# [7] = Area under curve after administration to rats at adose of 0.5 mg/kg intravenously; assay type: ADME, organism-based; design: dose 0.5 mg/kg, route intravenous; conditions: rat, in vivo, iv
# [8] = biological target: T3, Cytochrome P450 2C19; assay: Interaction with human cytochrome P450 isoform 2C19 expressed in baculovirus-insect cells; assay type: ADME; method in brief: as §2
# [9] = Maximum time corresponding to maximum concentration after administration to rats at a dose of 0.5 mg/kg intravenously; assay type: ADME, organism-based; design: dose 0.5 mg/kg, route intravenous; conditions: rat, in vivo, iv
# [10] = Maximal concentration in rats after 0.5 mg/kg intravenous dose; assay type: ADME, organism-based; design: dose 0.5 mg/kg, route intravenous; conditions: rat, in vivo
# [11] = Total body clearance after administration to rats at a dose of 0.5 mg/kg intravenously; assay type: ADME, organism-based; design: dose 0.5 mg/kg, route intravenous; conditions: rat, in vivo, iv
# [12] = Maximum time corresponding to maximum concentration after administration to rats at a dose of 2.5 mg/kg orally; assay type: ADME, organism-based; design: dose 2.5 mg/kg, route oral; conditions: rat, in vivo, po
# [13] = Elimination phase half-life after administration to rats at a dose of 2.5 mg/kg orally; assay type: ADME, organism-based; design: dose 2.5 mg/kg, route oral; conditions: rat, in vivo, po
# [14] = Elimination phase half-life after administration to rats at a dose of 0.5 mg/kg intravenously; assay type: ADME, organism-based; design: dose 0.5 mg/kg, route intravenous; conditions: rat, in vivo, iv
# [15] = Maximal concentration in rats after 2.5 mg/kg oral dose; assay type: ADME, organism-based; design: dose 2.5 mg/kg, route oral; conditions: rat, in vivo
# [16] = biological target: T1, Amyloid-beta precursor protein; assay: Inhibition of A beta 40 peptide 100 um
# Target sequence in this assay (P05067 whole entry): as above
# [17] = Concentration ratio in cerebrospinal fluid and plasma; conditions: rat
# [18] = In vivo steady state metabolic clearance of the compound; conditions: rat
# [19] = Absolute oral bioavailability after administration to rats at a dose of 2.5 mg/kg orally; conditions: rat, in vivo
# [20] = Intestinal drug absorption was estimated in vitro using human colon adenocarcinoma (Caco-2) cell monolayers; Range is 10-50 nm/s; assay type: ADME; method in brief: as §3
# [21] = biological target: T1, Amyloid-beta precursor protein; assay: Concentration required to inhibit A beta 40 peptide; method in brief: as §1
# Target sequence in this assay (P05067 whole entry): as above
# [22] = biological target: T4, CYP1A2 (Homo sapiens, UniProt P05177); assay: Interaction with human cytochrome P450 isoform 1A2 expressed in baculovirus-insect cells at 100 uM; assay type: ADME; method in brief: as §2
# T4 sequence (P05177 whole entry): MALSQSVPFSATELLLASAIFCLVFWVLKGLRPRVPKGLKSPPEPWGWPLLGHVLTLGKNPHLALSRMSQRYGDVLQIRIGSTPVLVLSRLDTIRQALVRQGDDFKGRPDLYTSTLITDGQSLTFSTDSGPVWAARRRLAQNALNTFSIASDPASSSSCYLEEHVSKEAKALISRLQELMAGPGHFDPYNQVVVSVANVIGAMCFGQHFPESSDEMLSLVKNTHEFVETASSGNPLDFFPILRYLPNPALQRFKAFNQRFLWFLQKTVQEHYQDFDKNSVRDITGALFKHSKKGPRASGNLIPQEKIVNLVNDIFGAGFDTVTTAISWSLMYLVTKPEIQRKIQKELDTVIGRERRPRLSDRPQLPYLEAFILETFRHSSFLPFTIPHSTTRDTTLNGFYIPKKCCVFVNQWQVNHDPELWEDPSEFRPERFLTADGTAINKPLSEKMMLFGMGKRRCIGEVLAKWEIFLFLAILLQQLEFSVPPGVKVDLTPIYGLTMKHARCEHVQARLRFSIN
# [23] = biological target: CYP2D6 (Homo sapiens, UniProt P10635); assay: (§4) Interaction with human cytochrome P450 isoform 2D6 expressed in baculovirus-insect cells at 100 uM; assay type: ADME; method in brief: as §2
# [24] = biological target: Cytochrome P450 2D6 (Homo sapiens, UniProt P10635); assay: as §4; assay type: ADME; method in brief: as §2
# [25] = biological target: CYP2C19 (Homo sapiens, UniProt P33261); assay: Interaction with human cytochrome P450 isoform 2C19 expressed in baculovirus-insect cells at 100 uM; assay type: ADME; method in brief: as §2
# Chain of CYP2C19 (P33261 whole entry, canonical isoform): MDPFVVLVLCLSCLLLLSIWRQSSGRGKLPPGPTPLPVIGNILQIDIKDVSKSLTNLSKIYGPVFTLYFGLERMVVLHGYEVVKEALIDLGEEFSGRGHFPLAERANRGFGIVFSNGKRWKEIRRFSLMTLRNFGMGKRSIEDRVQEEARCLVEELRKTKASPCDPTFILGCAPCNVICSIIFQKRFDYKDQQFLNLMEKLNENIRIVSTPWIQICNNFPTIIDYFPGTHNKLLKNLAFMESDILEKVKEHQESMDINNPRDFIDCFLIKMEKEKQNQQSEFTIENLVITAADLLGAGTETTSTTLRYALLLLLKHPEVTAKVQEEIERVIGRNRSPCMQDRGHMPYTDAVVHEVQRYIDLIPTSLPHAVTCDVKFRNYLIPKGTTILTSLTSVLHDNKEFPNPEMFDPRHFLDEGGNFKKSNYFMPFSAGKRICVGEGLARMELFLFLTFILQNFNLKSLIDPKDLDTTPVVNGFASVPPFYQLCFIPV
# T3 sequence (P33261 whole entry, canonical isoform): as above
# Chain of CYP2D6 (P10635 whole entry, canonical isoform): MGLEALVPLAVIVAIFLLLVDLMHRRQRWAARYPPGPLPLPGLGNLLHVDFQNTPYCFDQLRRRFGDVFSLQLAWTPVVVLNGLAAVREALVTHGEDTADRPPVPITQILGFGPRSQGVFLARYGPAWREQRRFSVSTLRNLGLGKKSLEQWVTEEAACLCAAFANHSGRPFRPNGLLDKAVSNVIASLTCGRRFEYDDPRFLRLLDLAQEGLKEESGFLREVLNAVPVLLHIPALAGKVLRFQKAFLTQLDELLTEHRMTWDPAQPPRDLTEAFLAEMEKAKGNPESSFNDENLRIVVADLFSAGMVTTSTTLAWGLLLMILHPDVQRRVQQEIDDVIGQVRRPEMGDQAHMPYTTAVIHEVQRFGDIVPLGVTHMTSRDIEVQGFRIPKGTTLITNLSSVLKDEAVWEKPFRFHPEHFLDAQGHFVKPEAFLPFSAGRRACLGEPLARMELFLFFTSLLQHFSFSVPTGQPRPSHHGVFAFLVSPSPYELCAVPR
# Chain of Cytochrome P450 2D6 (P10635 whole entry, canonical isoform): as above
compound,measurement,setting,value
CC(C(=O)O)c1ccc(-c2ccc(C(F)(F)F)cc2)c(F)c1 (centres undefined),IC50,[1],129 µM
same,inhibition,[2],40%
same,Inhibition,[3],No interactions
same,Absoption,[4],High
same,inhibition,[5],60%
O=C(O)C1(c2ccc(-c3ccc(C(F)(F)F)cc3)c(F)c2)CC1,AUC,[6],2613 µg/h/mL
same,AUC,[7],575 µg/h/mL
same,IC50,[8],71 µM
same,IC50,[1],111 µM
same,Tmax,[9],4.8 min
same,Cmax,[10],14400 ng/mL
same,Clearance,[11],21.6 mL/day/kg
same,inhibition,[2],< 1%
same,Tmax,[12],4 h
same,half-life,[13],1970 min
same,half-life,[14],2170 min
same,Cmax,[15],54.9 µg/mL
same,Absoption,[4],High
same,inhibition,[5],55%
same,Inhibition,[16],22%
same,Ratio,[17],1.8%
same,Clearance,[18],0.52 mL/h
same,bioavailability,[19],90.9%
CC(C(=O)O)c1ccc(-c2ccc(C3CCCCC3)cc2)c(F)c1 (centres undefined),IC50,[1],21 µM
same,Papp,[20],5 ×10⁻⁶ cm/s
same,IC50,[21],46 µM
same,inhibition,[2],18%
same,inhibition at 100 µM,[22],> 50%
same,inhibition at 100 µM,[23],> 50%
same,Inhibition,[24],> 50%
same,inhibition at 100 µM,[25],> 50%
same,inhibition,[5],79%
same,Ratio,[17],1.5%
same,Clearance,[18],174 mL/h
